Test results published in PubChem BioAssay AID493089 (Broad Institute, 2011).
Several values for one entry are separate records, joined by “and”; a condition that tells them apart may be missing. Equal entries are not always repeated. Inconclusive results are not listed. Activity calls are given as the source filed them.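 How the source made its calls: active means fitted half-maximal dose no more than ten times the top valid dose tested, with signal falling; inconclusive means flat curve at 30 to 70% inhibition, or poor fit; inactive means the rest, including rising signal.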

Legend:
[1] = growth inhibition of fluconazole-resistant C. albicans, confirmation, CaCi-2 isolate, dry powder retest, set 2 (AID 493089); conditions: C. albicans CaCi-2 + fluconazole growth, Alamar Blue, 48 h
Outline: (§1)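 Material: C. albicans CaCi-2, fluconazole-resistant isolate / Medium: RPMI-based defined medium with MOPS plus 8 µg/mL fluconazole / Schedule: 48 h compound exposure, 37 °C, 90% humidity, 2 h dye / Measured by: Alamar Blue fluorescence, 1:200 final, excitation 544 nm, emission 590 nm / Read-out basis: relative growth, signal decrease as inhibition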

[2] = test system: C. albicans CaCi-2 (fluconazole-resistant clinical isolate) + fluconazole growth, Alamar Blue, 48 h; experiment: as above
Outline: as §1

SMILES | AC50 [2] | other results
COC(=O)Cn1c(-c2ccccc2)nc2ccccc21 | – | activity change, negative = inhibition ([1]; at 12 µM (top of the series)): -10.6% (inactive)
O=c1c2[nH]c3ccccc3c2nc2n1CCS2 | 10.5 µM | –
CC1CCN(C(=O)Cn2c3ccccc3c3nc4n(c(=O)c32)CCS4)CC1 | 5.13 µM | –
O=C(Cn1c2ccccc2c2nc3n(c(=O)c21)CCS3)N1CCCCC1 | 2.15 µM | –
O=c1c2[nH]c3ccc(F)cc3c2nc2n1CCS2 | 3.41 µM | –
N#Cc1cccc(N2CCN(C(=O)c3ccc(Cl)cc3)CC2)n1 | – | activity change, negative = inhibition ([1]; at 12 µM (top of the series)): -7.37% (inactive)
COC(=O)Cn1nc(-c2ccccc2)c2ccccc21 | 2.89 µM | –
O=C(Cn1c2ccc(F)cc2c2nc3n(c(=O)c21)CCS3)N1CCCCC1 | 0.628 µM | –
COC(=O)Cn1nc(-c2ccc(C)cc2)c2ccccc21 | 12 µM | –
O=C(Cn1c2ccccc2c2nc3n(c(=O)c21)CCS3)N1CCCC1 | 1.1 µM and 3.52 µM | –
O=C(Cn1c2ccccc2c2nc3n(c(=O)c21)CCS3)N1CCOCC1 | 3.57 µM | –
COc1ccc2c(c1)c1nc3n(c(=O)c1n2CC(=O)N1CCC(C)CC1)CCS3 | – | activity change, negative = inhibition ([1]; at 1.2 µM (top of the series)): -8.53% (inactive)
CCN(CC)C(=O)Cn1c2ccc(F)cc2c2nc3n(c(=O)c21)CCS3 | 0.645 µM | –
O=C(Cn1c2ccccc2c2nc3n(c(=O)c21)CCCS3)c1ccc(F)cc1 | – | activity change, negative = inhibition ([1]; at 12 µM (top of the series)): -21.3% (inactive)
O=C(Cn1c2ccc(F)cc2c2nc3n(c(=O)c21)CCS3)N1CCCCCC1 | 1.49 µM | –
CCN(CC)C(=O)Cn1c2ccccc2c2nc3n(c(=O)c21)CCS3 | 1.74 µM and 2.3 µM | –
O=C(Cn1c2ccc(F)cc2c2nc3n(c(=O)c21)CCS3)N1CCCC1 | 0.583 µM | –
O=C(Cn1c2ccccc2c2nc3n(c(=O)c21)CCS3)NCCc1ccc(Cl)cc1 | – | activity change, negative = inhibition ([1]; at 12 µM (top of the series)): -24.6% (inactive)
CC1CCN(C(=O)Cn2c3ccc(F)cc3c3nc4n(c(=O)c32)CCCS4)CC1 | 2.74 µM | –
COc1ccc(NC(=O)Cn2c3ccccc3c3nc4n(c(=O)c32)CCS4)cc1 | 3.02 µM | –
O=C(O)Cn1nc(-c2ccccc2)c2ccccc21 | – | activity change, negative = inhibition ([1]; at 12 µM (top of the series)): -10.3% (inactive)
